From ChEMBL document CHEMBL1125034, “Design and synthesis of 4H-3,1-benzoxazin-4-ones as potent alternate substrate inhibitors of human leukocyte elastase” (J Med Chem, 1990)

Molecular target: T1, Neutrophil elastase (Homo sapiens) (UniProt P08246)
T1 sequence (whole entry): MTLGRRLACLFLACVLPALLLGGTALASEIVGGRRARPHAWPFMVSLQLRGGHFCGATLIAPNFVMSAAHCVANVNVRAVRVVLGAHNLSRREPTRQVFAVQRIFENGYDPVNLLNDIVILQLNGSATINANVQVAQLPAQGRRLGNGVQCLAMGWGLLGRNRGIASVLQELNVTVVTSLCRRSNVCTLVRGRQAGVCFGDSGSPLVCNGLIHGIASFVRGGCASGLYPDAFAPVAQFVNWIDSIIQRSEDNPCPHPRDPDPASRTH
Experiment: Component deacylation rate constant for interaction with human leukocyte elastase
Details: not given

Row | SMILES | Log koff
1 | Cc1cc(C)c2c(=O)oc(NC(C)C)nc2c1 | -4.82
2 | CCCCN(CCCC)c1nc2ccccc2c(=O)o1 | -2.91

System: not listed separately
Experiment: Partition coefficient (logD7.4)
Format: physicochemical
Details: octanol/water, pH 7.4

Row | SMILES | logD
3 | NC(=O)C1CCCN1c1nc2ccccc2c(=O)o1 (stereo not given) | 0.4
4 | CCc1cc(N)cc2nc(N3CCCC3C(=O)N[C@@H](CC(C)C)C(N)=O)oc(=O)c12 (stereo not given in full) | 1.6
5 | O=c1oc(NC2CCCCC2)nc2ccccc12 | 3.5
6 | COc1cccc2nc(Nc3ccccc3)oc(=O)c12 | 3.1
7 | O=c1oc(SCc2ccccc2)nc2ccccc12 | 3.6
8 | COC(=O)[C@H](CC(C)C)Nc1nc2cc(C)cc(C)c2c(=O)o1 | 4
9 | Cc1nc2c(C)cccc2c(=O)o1 | 2.1
10 | Cc1ccc2nc(C)oc(=O)c2c1 | 1.8
11 | CCSc1nc2ccccc2c(=O)o1 | 3
12 | O=c1oc(NCc2ccccc2)nc2ccccc12 | 2.8
13 | CCOC(=O)CCCNc1nc2ccccc2c(=O)o1 | 2.3
14 | CC(C)NC(=O)[C@H](CC(N)=O)Nc1nc2ccccc2c(=O)o1 | 0.2
15 | COC(=O)[C@H](Nc1nc2ccccc2c(=O)o1)c1ccccc1 | 2.6
16 | CC[C@H](C)[C@H](Nc1nc2ccccc2c(=O)o1)C(=O)OC | 2.6
17 | O=c1oc(C(F)(F)F)nc2ccccc12 | 1.9
18 | CCc1cc(N)cc2nc(NC(C)C)oc(=O)c12 | 1.6
19 | Cc1nc2cc3ccccc3cc2c(=O)o1 | 2.8
20 | Cc1ccc2c(=O)oc(NC(C)C)nc2c1C | 3.8
21 | CC(=O)Nc1ccc2c(=O)oc(NC(C)C)nc2c1 | 1.2

System: not listed separately
Experiment: Alkaline hydrolysis rate of the compound
Format: ADME
Details: not given
Summary of the method: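 Alkaline hydrolysis rate constants measured at several pH values at 25 °C. Loss of the long-wavelength UV chromophore (λmax typically 300-345 nm) was followed by spectrophotometer.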

Row | SMILES | Log kOH-
22 | NC(=O)C1CCCN1c1nc2ccccc2c(=O)o1 (stereo not given) | 1.21
23 | CCSc1nc2ccc(NC(C)=O)cc2c(=O)o1 | 2.24
24 | CCc1cc(N)cc2nc(N3CCCC3C(=O)N[C@@H](CC(C)C)C(N)=O)oc(=O)c12 (stereo not given in full) | -1.08
25 | O=c1oc(NC2CCCCC2)nc2ccccc12 | 0.89
26 | Cc1cccc2c(=O)oc(C(F)(F)F)nc12 | 3.09
27 | COc1cccc2nc(Nc3ccccc3)oc(=O)c12 | 0.41
28 | O=c1oc(SCc2ccccc2)nc2ccccc12 | 2.33
29 | COC(=O)[C@H](CC(C)C)Nc1nc2cc(C)cc(C)c2c(=O)o1 | -0.18
30 | Cc1nc2c(C)cccc2c(=O)o1 | 1.18
31 | Cc1ccc2nc(C)oc(=O)c2c1 | 1.36
32 | CCSc1nc2ccccc2c(=O)o1 | 2.19
33 | O=c1oc(NCc2ccccc2)nc2ccccc12 | 1.12
34 | CCSc1nc2cc(OC)c(OC)cc2c(=O)o1 | 1.1
35 | CCOC(=O)CCCNc1nc2ccccc2c(=O)o1 | 1.21
36 | O=c1oc(-c2ccccc2)nc2ccccc12 | 1.79
37 | CC(C)NC(=O)[C@H](CC(N)=O)Nc1nc2ccccc2c(=O)o1 | 1.45
38 | COC(=O)[C@H](Nc1nc2ccccc2c(=O)o1)c1ccccc1 | 1.39
39 | CC[C@H](C)[C@H](Nc1nc2ccccc2c(=O)o1)C(=O)OC | 1.32
40 | O=c1oc(C(F)(F)F)nc2ccccc12 | 3.52
41 | CCc1cc(N)cc2nc(NC(C)C)oc(=O)c12 | -1.26
42 | Cc1nc2cc3ccccc3cc2c(=O)o1 | 2.19
43 | Cc1cc(C)c2c(=O)oc(NC(C)C)nc2c1 | -0.23
44 | Cc1nc2c(N)cccc2c(=O)o1 | 2.61
45 | CCSc1nc2c(C)cccc2c(=O)o1 | 2.01
46 | Cc1ccc2c(=O)oc(NC(C)C)nc2c1C | 0.46
47 | CC(=O)Nc1ccc2c(=O)oc(NC(C)C)nc2c1 | 0.92
48 | CCCCN(CCCC)c1nc2ccccc2c(=O)o1 | -0.57

Molecular target: T1, Neutrophil elastase (Homo sapiens)
Experiment: Component acylation rate constant for interaction with human leukocyte elastase
Details: not given

Row | SMILES | Log kon
49 | CCSc1nc2ccc(NC(C)=O)cc2c(=O)o1 | 4
50 | Cc1cccc2c(=O)oc(C(F)(F)F)nc12 | 4
51 | CCSc1nc2cc(OC)c(OC)cc2c(=O)o1 | 5
52 | O=c1oc(-c2ccccc2)nc2ccccc12 | 4
53 | Cc1cc(C)c2c(=O)oc(NC(C)C)nc2c1 | 3.41
54 | Cc1nc2c(N)cccc2c(=O)o1 | 3.3
55 | CCSc1nc2c(C)cccc2c(=O)o1 | 6.3
56 | CC(C)Cc1nc2ccccc2c(=O)o1 | 4.3
57 | CCCCN(CCCC)c1nc2ccccc2c(=O)o1 | 2.43

Molecular target: T2, Neutrophil elastase (Homo sapiens, UniProt P08246)
T2 sequence (P08246 whole entry): T1 sequence (whole entry)
Experiment: Inhibition of human leukocyte elastase
Details: not given

Row | SMILES | Ki
58 | NC(=O)C1CCCN1c1nc2ccccc2c(=O)o1 (stereo not given) | 0.178 µM
59 | CCSc1nc2ccc(NC(C)=O)cc2c(=O)o1 | 1.45 µM
60 | CCc1cc(N)cc2nc(N3CCCC3C(=O)N[C@@H](CC(C)C)C(N)=O)oc(=O)c12 (stereo not given in full) | 0.115 µM
61 | O=c1oc(NC2CCCCC2)nc2ccccc12 | 0.112 µM
62 | Cc1cccc2c(=O)oc(C(F)(F)F)nc12 | 0.537 µM
63 | COc1cccc2nc(Nc3ccccc3)oc(=O)c12 | 158 µM
64 | O=c1oc(SCc2ccccc2)nc2ccccc12 | 0.0398 µM
65 | COC(=O)[C@H](CC(C)C)Nc1nc2cc(C)cc(C)c2c(=O)o1 | 1.26 µM
66 | Cc1nc2c(C)cccc2c(=O)o1 | 7.41 µM
67 | Cc1ccc2nc(C)oc(=O)c2c1 | 34.7 µM
68 | CCSc1nc2ccccc2c(=O)o1 | 0.00813 µM
69 | O=c1oc(NCc2ccccc2)nc2ccccc12 | 0.955 µM
70 | CCSc1nc2cc(OC)c(OC)cc2c(=O)o1 | 1.2 µM
71 | CCOC(=O)CCCNc1nc2ccccc2c(=O)o1 | 18.6 µM
72 | O=c1oc(-c2ccccc2)nc2ccccc12 | 9.55 µM
73 | CC(C)NC(=O)[C@H](CC(N)=O)Nc1nc2ccccc2c(=O)o1 | 2.14 µM
74 | COC(=O)[C@H](Nc1nc2ccccc2c(=O)o1)c1ccccc1 | 0.0275 µM
75 | CC[C@H](C)[C@H](Nc1nc2ccccc2c(=O)o1)C(=O)OC | 0.214 µM
76 | O=c1oc(C(F)(F)F)nc2ccccc12 | 0.17 µM
77 | CCc1cc(N)cc2nc(NC(C)C)oc(=O)c12 | 0.017 µM
78 | Cc1nc2cc3ccccc3cc2c(=O)o1 | 7.24 µM
79 | Cc1cc(C)c2c(=O)oc(NC(C)C)nc2c1 | 0.00589 µM
80 | Cc1nc2c(N)cccc2c(=O)o1 | 7.94 µM
81 | CCSc1nc2c(C)cccc2c(=O)o1 | 0.0282 µM
82 | Cc1ccc2c(=O)oc(NC(C)C)nc2c1C | 0.708 µM
83 | CC(C)Cc1nc2ccccc2c(=O)o1 | 2.57 µM
84 | CC(=O)Nc1ccc2c(=O)oc(NC(C)C)nc2c1 | 0.148 µM
85 | CCCCN(CCCC)c1nc2ccccc2c(=O)o1 | 4.57 µM
